FXN GAA850 act: increases GAA850 frataxin promoter reporter activity | HEK293 lucGAA850 FXN promoter luciferase reporter, 24 h; percent of 10 µM SAHA response | activation, % at 6 µM | 360,000 tested, 0.56% active | AID 540364;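 active = activation above the average of all compounds screened plus 3 SD, cutoff fixed separately per campaign, cut at about 7.5% in these data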;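 also: 0% = DMSO wells and 100% = 10 µM SAHA wells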
procasp3 activ: activators of human procaspase-3 | P42574 | recombinant procaspase-3 D3A, Ac-DEVD-pNA absorbance 405 nm | 330,000 tested, 0.11% active | activation, % at 8.5 µM | AID 463141;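 active = activation above the mean of all tested compounds plus 3 SD, cut at about 21% in these data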;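 also: 0% = DMSO alone and 100% = DMSO wells spiked with extra 5 µM PC-3 D3A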
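assay system = Procaspase-3 D3A mutant | signal = absorbance at 405 nm, 0 and 120 min | times = 1 h preincubation plus 2 h reaction at 25 °C | repeats = single replicate | read-out = % activation between DMSO and enzyme-spiked controls | medium = Zinc-free HEPES saline buffer with Triton X-100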
proCasp7 act: activates human procaspase-7, counter-screen for procaspase-3 activators; AID 463210; 330,000 tested, 0.093% active; recombinant procaspase-7, Ac-DEVD-pNA absorbance 405 nm; D23A/D198A/D206A triple mutant, cannot self-cleave; scale: DMSO 0, 5 µM enzyme 100; P55210; activation, % at 8.5 µM;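 active = percent activation above the screen-wide mean plus 3 SD, cut at about 25% in these data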
Target sequence (P55210 whole entry D23A/D198A/D206A): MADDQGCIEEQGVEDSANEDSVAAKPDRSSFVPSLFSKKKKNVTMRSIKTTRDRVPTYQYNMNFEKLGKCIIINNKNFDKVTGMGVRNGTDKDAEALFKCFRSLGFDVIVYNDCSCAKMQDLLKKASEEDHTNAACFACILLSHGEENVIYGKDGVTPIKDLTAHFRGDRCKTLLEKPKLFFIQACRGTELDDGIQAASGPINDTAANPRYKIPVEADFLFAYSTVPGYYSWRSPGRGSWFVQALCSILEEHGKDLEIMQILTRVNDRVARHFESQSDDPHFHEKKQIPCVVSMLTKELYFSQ
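System: Procaspase-7 triple mutant (PC-7 D3A); measure: % activation from two-timepoint absorbance difference, scaled to controls; times: 1 h compound preincubation, 2 h substrate cleavage, 25 °C; also added: Ac-DEVD-pNA substrate, 400 µM as added; measured by: Epi-absorbance of released pNA at 405 nm, two timepoints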
PC3 D3A act: counter-screen: procaspase-3 (human) activation; activation, % at 8.5 µM; 290 tested, under 10 active; shares compounds with proCasp7 act; AID 493114; recombinant PC-3 D3A, Ac-DEVD-pNA absorbance 405 nm; aspartates 9, 28, 175 changed to alanine; 100% = enzyme control;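 active = mean percent activation across triplicates above a set limit taken from the earlier primary procaspase-3 screen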;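 also: 0% = DMSO wells and 100% = DMSO wells with 5 µM added PC-3 D3A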
Procasp7 act: activates human procaspase-7, confirming dual procaspase activators; 290 tested, under 10 active; activation, % at 8.5 µM; recombinant procaspase-7, Ac-DEVD-pNA absorbance 405 nm; D23A/D198A/D206A mutant that cannot self-cleave; AID 493115; shares compounds with proCasp7 act;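 active = mean activation above a set limit carried over from the earlier primary screen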;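 also: 0% = DMSO only and 100% = DMSO with added 5 µM PC-7 enzyme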
The depositor's hits bear a star; . = no result given. Most compounds without a hit are left out; they make up all but 0.7% or so of the library.

SMILES | FXN GAA850 act | procasp3 activ | proCasp7 act | PC3 D3A act | Procasp7 act
COc1ccc(OC)c2sc(N3CCCCC3)nc12 | 1.9 | -0.6 | 28.2* | 4.9 | -1.6
CCCC1C(C#N)=C(N)Oc2cc(C)n(C)c(=O)c21 (stereo unspecified) | -1.6 | 17.6 | 24.1 | . | .
COc1ccc(-c2cc(C(=O)NCC3CCCO3)c3ccccc3n2)cc1 (stereo unspecified) | 0.8 | 2.0 | 2.2 | . | .
O=[N+]([O-])c1ccc(N/N=C/c2cccc(O)c2)cc1 | -0.9 | -13.2 | -30.5 | . | .
CC(C)CC(=O)Nc1cccc(C(C)O)c1 (stereo unspecified) | . | 6.2 | 5.0 | . | .
Cc1nc(C)c(C(=O)OCC(=O)Nc2cccc(C)c2C)s1 | 1.3 | -4.4 | 17.0 | . | .
Cc1cccc(C)c1NC(=O)CN1CCN(C(=O)c2cc(C3CC3)nn2-c2ccccc2)CC1 | 2.8 | . | . | . | .
CCOC(=O)C1CCCN(S(=O)(=O)c2ccc(Cl)nc2)C1 (stereo unspecified) | 0.6 | -8.6 | 4.9 | . | .
O=C(CN1C(=O)c2cccc3cccc1c23)Nc1ccc2c(c1)OCO2 | 2.4 | -1.2 | -8.0 | . | .
Cc1csc(=O)n1CC(=O)OCC(=O)NCc1ccc(Cl)cc1Cl | 0.9 | 12.9 | 3.0 | . | .
COc1ccc(N(C(=O)c2ccncc2)S(=O)(=O)c2ccc3c4c(cccc24)C(=O)N3C)cc1 | -0.3 | -3.8 | 31.6* | -28.0 | -34.1
Cc1ccccc1NC(=O)COC(=O)c1ccc(S(C)(=O)=O)c([N+](=O)[O-])c1 | 4.0 | -3.7 | 6.3 | . | .
Cc1ccc(S(=O)(=O)NC(CCC(N)=O)C(=O)NCc2ccc3c(c2)OCO3)c(C)c1 (stereo unspecified) | -1.3 | . | . | . | .
COc1ccc(C2CC(c3ccccc3)=NN2c2ccc(C(N)=O)cc2)cc1 (stereo unspecified) | 1.9 | 30.4* | 38.4* | -28.9 | -36.1
CCOC(=O)CSc1ccc(-c2nc3ccccc3[nH]2)cn1 | 0.6 | 9.5 | -12.1 | . | .
CCC12C(=O)C(CC)(C(c3ccccc3)=C1c1ccccc1)[C@@H]1C(=O)N(c3ccc(C)cc3)C(=O)C12 (stereo partly specified) | 4.4 | 0.0 | -2.9 | . | .
Cc1nc(N)sc1C(=O)N/N=C/c1ccccc1[N+](=O)[O-] | 5.7 | 11.1 | 0.5 | . | .
CCOc1ccc2nc(Cl)c(CN(C(=O)c3cnccn3)C3CCCC3)cc2c1 | 1.2 | 1.0 | 5.8 | . | .
c1ccc(N2CC3CCc4ccccc4C3=N2)cc1 (stereo unspecified) | 2.8 | 39.3* | 72.4* | -29.8 | -35.1
CCOC(=O)C1=C(C)NC(C)=C(C(=O)OCC)C1/C=C/c1ccccc1OC | 0.5 | 15.3 | 28.6* | -27.5 | -23.1
C[C@@H]1O[C@@H](OCCC(=O)O)[C@H](O)C[C@H]1O | -0.5 | 5.3 | 0.7 | . | .
O=C(CSc1nc2ccccc2nc1N1CCCC1)Nc1ccc(F)cc1 | 0.7 | 2.1 | 40.9* | -29.6 | -34.5
Cn1c(CC(=O)Nc2ccccc2F)nnc1SCC(=O)Nc1nncs1 | 0.0 | 0.4 | 37.7* | 2.9 | -1.4
O=C(O)/C=C/C(=O)NCCc1ccccc1 | 0.5 | -13.0 | 0.6 | . | .
COc1ccc(/C=N/NC(=S)NCc2ccccc2)cc1OC | 1.6 | 9.4 | -2.3 | . | .
Cc1cc(N/N=C/c2ccc(N(C)C)cc2)nc(NCc2ccccc2)n1 | -1.5 | 57.1* | 32.4* | -28.4 | -27.5
CCOc1ccccc1N(CC(=O)N1CCCC1)S(C)(=O)=O | 0.6 | 2.8 | 0.7 | . | .
Cn1c(CNC(=O)c2ccco2)nnc1SCC(=O)c1ccc(F)cc1 | -0.6 | 5.6 | 2.1 | . | .
Cc1cc(C)cc(N(CC(=O)NC2CCCC2)C(=O)CCC(=O)Nc2cc(C)ccn2)c1 | -1.0 | 3.0 | 6.8 | . | .
